Activity calls are given as the source filed them. No cut-off for these calls is given here.
How the values were obtained:
[1] = Growth inhibition of human SF295 cells by NCI standard protocol based method; format: functional; details: SF-295
Outline: (§1)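 NCI full 60-cell-line panel, 5-dose assay to the NCI standard protocol. GI₅₀ is the molar concentration inhibiting 50% net cell growth. Mean graph midpoint is averaged over all lines; where the effect is not reached, the highest tested concentration is used.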

[2] = Growth inhibition of human Hs578T cells by NCI standard protocol based method; format: functional; details: Hs-578T; outline: as §1
MDA-MB-435 = assay: Growth inhibition of human MDA-MB-435 cells by NCI standard protocol based method; format: functional; outline: as §1
K562 [3] = assay: Growth inhibition of human K562 cells at 10 uM incubated for 24 hrs by trypan blue dye exclusion assay; format: functional; details: K562, 24 h, read-out: GI
Outline: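 K562 cells in medium with 5% FBS at 37 °C, 5% CO₂. About 2 × 10⁵ cells/mL cultured 24 h, then compound added at 10 μM. After 24 h exposure, cells counted by hemocytometer and viability scored by trypan blue exclusion, reported as percent growth inhibition.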

K562 [4] = assay: Growth inhibition of human K562 cells by NCI standard protocol based method; format: functional; outline: as §1
[5] = Growth inhibition of human SF539 cells by NCI standard protocol based method; format: functional; details: SF-539; outline: as §1
NCI/ADR-RES = assay: Growth inhibition of human NCI/ADR-RES cells by NCI standard protocol based method; format: functional; outline: as §1
Tubulin (Homo sapiens) [6] = target: T1, Tubulin (Homo sapiens) (UniProt P68371+Q9H4B7+P0DPH7+P68366+Q13509+Q71U36+P04350+Q3ZCM7+P07437+P68363+Q9BQE3+Q6PEY2+Q13885+Q9BVA1+Q9BUF5); assay: Inhibition of tubulin (unknown origin) assembly; format: protein-complex assay
SN12C = assay: Growth inhibition of human SN12C cells by NCI standard protocol based method; format: functional
Outline: (§2)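 NCI 60-cell-line screen, standard NCI protocol. Single high dose of 10⁻⁵ M first, then a 5-dose assay across the full panel. Reported as GI₅₀, TGI and LC₅₀, the molar concentrations giving 50% net growth inhibition, total growth inhibition and 50% net cell death. Where an effect was not reached, the highest tested concentration was used.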

[7] = Growth inhibition of human RXF393 cells by NCI standard protocol based method; format: functional; details: RXF 393; outline: as §1
Tubulin (Homo sapiens) [8] = target: T1, Tubulin (Homo sapiens); assay: Inhibition of colchicine binding to tubulin (unknown origin); format: protein-complex assay
U-251 = assay: Growth inhibition of human U251 cells by NCI standard protocol based method; format: functional; outline: as §2
SNB-75 = assay: Growth inhibition of human SNB75 cells by NCI standard protocol based method; format: functional; outline: as §2
OVCAR-4 = assay: Growth inhibition of human OVCAR4 cells by NCI standard protocol based method; format: functional; outline: as §1
SK-MEL-28 = assay: Growth inhibition of human SK-MEL-28 cells by NCI standard protocol based method; format: functional; outline: as §1
[9] = Cytotoxicity against human HuDe cells incubated for 72 hrs by MTT assay; format: cell-based
Outline: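 HuDe primary culture from human epidermis, seeded at 2 × 10⁴ cells/mL. Test drugs at different concentrations, or 0.1% DMSO, added 24 h after seeding, with 72 h exposure. MTT (5 mg/mL in PBS) then applied for 3 h at 37 °C. Formazan solubilized with isopropanol/triton X-100/HCl and read at 570 nm with 690 nm blank.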

NCI-H226 = assay: Growth inhibition of human NCI-H226 cells by NCI standard protocol based method; format: functional; outline: as §1
SW-620 = assay: Growth inhibition of human SW620 cells by NCI standard protocol based method; format: functional; outline: as §2
786-0 = assay: Growth inhibition of human 786-0 cells by NCI standard protocol based method; format: functional; outline: as §1
K562 [10] = assay: Reduction in cell size of human K562 cells at 10 and 25 uM incubated for 48 hrs by light microscopy; format: functional, cell-based
Outline: (§3)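 K562 cells (8 × 10³/well) plated on poly-D-lysine-coated wells and treated at 10 or 25 μM for 48 h. Examined by light microscopy at 200× for shape, detachment, cell number and cell size.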

K562 [11] = assay: Induction of apoptosis in human K562 cells assessed as nuclear fragmentation at 10 uM incubated for 48 hrs by Hoechst 33342 staining based fluorescence microscopy; format: functional, cell-based
Outline: (§4)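 K562 cells (8 × 10³/well) on poly-D-lysine-coated wells, allowed to adhere overnight. Stained with Hoechst 33342 for 30 min, washed with PBS, resuspended in medium, then treated at 10 μM for 48 h.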

K562 [12] = assay: Induction of cell cycle arrest in human K562 cells assessed as accumulation at G2/M phase at 10 uM incubated for 24 hrs by propidium iodide staining based flow cytometry (reference value: 31.6%); format: functional
K562 [13] = assay: Induction of morphological changes in human K562 cells at 10 and 25 uM incubated for 48 hrs by light microscopy; format: functional, cell-based; outline: as §3
K562 [14] = assay: Induction of cell cycle arrest in human K562 cells assessed as accumulation at sub G0/G1 phase at 10 uM incubated for 24 hrs by propidium iodide staining based flow cytometry (reference value: 0.8%); format: functional
K562 [15] = assay: Induction of cell cycle arrest in human K562 cells assessed as accumulation at sub G0/G1 phase at 10 uM incubated for 48 hrs by propidium iodide staining based flow cytometry (reference value: 0.8%); format: functional
K562 [16] = assay: Induction of cell cycle arrest in human K562 cells assessed as accumulation at G2/M phase at 10 uM incubated for 48 hrs by propidium iodide staining based flow cytometry (reference value: 27.4%); format: functional
K562 [17] = assay: Induction of morphological changes in human K562 cells assessed as cell detachment at 10 and 25 uM incubated for 48 hrs by light microscopy; format: functional, cell-based; outline: as §3
K562 [18] = assay: Induction of apoptosis in human K562 cells assessed as necrotic cells level at 10 uM incubated for 24 hrs by Annexin-V and propidium iodide staining staining based flow cytometry (reference value: 0.3%); format: functional
K562 [19] = assay: Reduction in cell number of human K562 cells at 10 and 25 uM incubated for 48 hrs by light microscopy; format: functional, cell-based; outline: as §3
K562 [20] = assay: Induction of cell cycle arrest in human K562 cells assessed as accumulation at G0/G1 phase at 10 uM incubated for 48 hrs by propidium iodide staining based flow cytometry (reference value: 56.6%); format: functional
K562 [21] = assay: Induction of apoptosis in human K562 cells assessed as viable cells level at 10 uM incubated for 24 hrs by Annexin-V and propidium iodide staining staining based flow cytometry (reference value: 98%); format: functional
K562 [22] = assay: Induction of apoptosis in human K562 cells assessed as late apoptotic cells level at 10 uM incubated for 24 hrs by Annexin-V and propidium iodide staining staining based flow cytometry (reference value: 0.2%); format: functional
K562 [23] = assay: Induction of apoptosis in human K562 cells assessed as reduction in pro-caspase-6 levels at 10 uM incubated for 48 hrs by Western blot method relative to basal level; format: functional; details: K562, 48 h
Outline: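 K562 cells were seeded at 1.5 × 10⁵/well and treated 48 h. Lysate protein was measured by Lowry assay and run on SDS-PAGE. Blots on nitrocellulose were probed with alkaline phosphatase-conjugated antibodies to pro-caspases 3 and 6. Loading was checked by Ponceau red and β-actin immunoblot, with level expressed against basal. Three independent experiments.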

K562 [24] = assay: Induction of apoptosis in human K562 cells assessed as chromatin condensation at 10 uM incubated for 48 hrs by Hoechst 33342 staining based fluorescence microscopy; format: functional, cell-based; outline: as §4

Compound COc1ccc(NC(=O)COc2ccccc2)c(C(N)=O)c1 has a GI50 [1] of 650 nM, a GI50 [2] of 592 nM and a GI50 (MDA-MB-435) of 121 nM. The inhibition of growth at 10 µM (K562 [3]) was 85.3%, the GI50 (K562 [4]) was 245 nM and the GI50 [5] was 441 nM. The GI50 (NCI/ADR-RES) was 418 nM, the inhibition (Tubulin (Homo sapiens) [6]) was “inactive” and the GI50 (SN12C) was 3090 nM. For the same compound, the GI50 [7] was 1400 nM, the inhibition (Tubulin (Homo sapiens) [8]) was “inactive” and the GI50 (U-251) was 664 nM. The GI50 (SNB-75) was 245 nM, the GI50 (OVCAR-4) was greater than 100000 nM and the GI50 (SK-MEL-28) was 502 nM. It also gave an IC50 [9] of 942000 nM, a GI50 (NCI-H226) of 21500 nM and a GI50 (SW-620) of 448 nM. It also gave a GI50 (786-0) of 2100 nM.
With NC(=O)c1cc(I)ccc1NC(=O)COc1ccccc1 the Activity (K562 [10]) was “Active”, the Activity (K562 [11]) was “Active” and the GI50 [1] was 223 nM. For the same compound, the Activity (K562 [12]) was 2.4%, the GI50 [2] was 630 nM and the Activity (K562 [13]) was “Active”. The GI50 (MDA-MB-435) was 101 nM, the Activity (K562 [14]) was 14.5% and the inhibition of growth at 10 µM (K562 [3]) was 73%. It also gave an Activity (K562 [15]) of 32.9%, a GI50 (K562 [4]) of 161 nM and an Activity (K562 [16]) of 13.3%. For the same compound, the Activity (K562 [17]) was “Active”, the GI50 [5] was 249 nM and the GI50 (NCI/ADR-RES) was 344 nM. The inhibition (Tubulin (Homo sapiens) [6]) was “inactive”, the GI50 (SN12C) was 945 nM and the GI50 [7] was 413 nM. The inhibition (Tubulin (Homo sapiens) [8]) was “inactive”, the GI50 (U-251) was 396 nM and the Activity (K562 [18]) was 0.9%. For the same compound, the GI50 (SNB-75) was 215 nM, the Activity (K562 [19]) was “Active” and the Activity (K562 [20]) was 45.2%. For the same compound, the Activity (K562 [21]) was 62.1%, the Activity (K562 [22]) was 12.5% and the inhibition at 10 µM (K562 [23]) was 20%. The Activity (K562 [24]) was “Active”, the GI50 (SK-MEL-28) was 1790 nM and the IC50 [9] was 318000 nM. For the same compound, the GI50 (NCI-H226) was 4940 nM, the GI50 (SW-620) was 454 nM and the GI50 (786-0) was 1070 nM.
For NC(=O)c1cc(Cl)ccc1NC(=O)COc1ccccc1, the GI50 [1] was 1960 nM, the GI50 [2] was 4650 nM and the GI50 (MDA-MB-435) was 356 nM. The inhibition of growth at 10 µM (K562 [3]) was 87%, the GI50 (K562 [4]) was 854 nM and the GI50 [5] was 1800 nM. For the same compound, the GI50 (NCI/ADR-RES) was 1430 nM, the inhibition (Tubulin (Homo sapiens) [6]) was “inactive” and the GI50 (SN12C) was 17000 nM. For the same compound, the GI50 [7] was 3930 nM, the inhibition (Tubulin (Homo sapiens) [8]) was “inactive” and the GI50 (U-251) was 2340 nM. It also gave a GI50 (SNB-75) of 1810 nM, a GI50 (SK-MEL-28) of 6250 nM and an IC50 [9] of 808000 nM. The GI50 (SW-620) was 2580 nM and the GI50 (786-0) was 9540 nM.
With COc1cc(NC(=O)COc2ccccc2)c(C(N)=O)cc1OC the Activity (K562 [10]) was “Active”, the Activity (K562 [11]) was “Active” and the GI50 [1] was 930 nM. For the same compound, the Activity (K562 [12]) was 2.8%, the GI50 [2] was 771 nM and the Activity (K562 [13]) was “Active”. The GI50 (MDA-MB-435) was 614 nM, the Activity (K562 [14]) was 13.2% and the inhibition of growth at 10 µM (K562 [3]) was 72.8%. The Activity (K562 [15]) was 20.6%, the GI50 (K562 [4]) was 310 nM and the Activity (K562 [16]) was 31.2%. The Activity (K562 [17]) was “Active”, the GI50 [5] was 563 nM and the GI50 (NCI/ADR-RES) was 487 nM. For the same compound, the inhibition (Tubulin (Homo sapiens) [6]) was “inactive”, the GI50 (SN12C) was 3120 nM and the GI50 [7] was 1690 nM. For the same compound, the inhibition (Tubulin (Homo sapiens) [8]) was “inactive”, the GI50 (U-251) was 777 nM and the Activity (K562 [18]) was 2.3%. The GI50 (SNB-75) was 547 nM, the Activity (K562 [19]) was “Active” and the Activity (K562 [20]) was 39.4%. It also gave an Activity (K562 [21]) of 63.3%, a GI50 (OVCAR-4) greater than 100000 nM and an Activity (K562 [22]) of 11.6%. For the same compound, the inhibition at 10 µM (K562 [23]) was 50%, the Activity (K562 [24]) was “Active” and the GI50 (SK-MEL-28) was 24200 nM. It also gave an IC50 [9] of 163000 nM, a GI50 (NCI-H226) of 42800 nM and a GI50 (SW-620) of 646 nM. It also gave a GI50 (786-0) of 7320 nM.
